High-throughput results from PubChem.
Beta apoptosis: blocks beta cell apoptosis; actives 0.8% (n = 300,000); protection from apoptosis, % (test concentration not listed); INS-1E cytokine-induced death, ATP luminescence, 48 h; percent of positive-control rescue, neutral wells zero;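 active means Every replicate reaches about 75%, or at least half do and their mean reaches it too, limit read from the data; inconclusive means At least half of replicates reach the limit but their mean does not; inactive means Under half of replicates reach the limit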;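 further: higher means more ATP so stronger rescue from cytokine killing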
T cruzi inh: blocks replication of Trypanosoma cruzi; T. cruzi beta-gal in NIH3T3, luminescence, 90 h; inhibition, % (concentration not given with the values); actives 1.4% (n = 300,000);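 active means mean inhibition across valid replicates above about 55%, limit read from the data; inconclusive means mean below that limit but half or more replicates reach it; inactive means mean below it, under half of replicates reach it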;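 further: signal also drops with host cell toxicity which is not excluded here; higher percent means less beta-gal luminescence so fewer parasites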
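Material: NIH/3T3 host cells with β-galactosidase reporter T. cruzi; Input: 5,000 host fibroblasts per well; Medium: DMEM, 2% fetal bovine serum; Compound: 50 nL DMSO compound solution per well; Schedule: 3 h host attachment, then at least 90 h co-culture; Detection: luminescent β-galactosidase signal after 60 min lysis.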
Mdm2-MdmX inh: disrupts the human Mdm2-MdmX interaction; AID 485346; actives 3% (n = 330,000); O15151+Q00987; SaOS-2 split-luciferase Mdm2/MdmX complementation, luminescence; inhibition, % at 8 µM;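 active means inhibition of at least 50% at 8 µM in the primary screen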
CSC inhib: cancer stem cell inhibition; cancer stem cell-like cells viability, luminescence; inhibition, % at 7.5 µM; actives 1.1% (n = 300,000); in the data active means inhibition above about 75%; inconclusive means no clear call, values can overlap the other calls; tested in HMLE shEcad cells
Calb FLC: C. albicans growth modulation with fluconazole | AID 1979 | C. albicans CaCi-2 (fluconazole-resistant clinical isolate) + fluconazole, Alamar Blue growth, 48 h | growth inhibition, % (test concentration not listed) | actives 0.57% (n = 300,000);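 active means growth inhibition above about 58% in most replicates, limit read from the data, passing the limit was not always enough; inconclusive means exactly half the replicates above a set limit; inactive means most replicates below a set limit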;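 further: all wells also contain fluconazole at 8 µg/ml as a sub-toxic cotreatment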
SKKanGAS inh: inhibitors of SKKanGAS S. pyogenes growth in kanamycin (SK-promoter or general growth effect). BacTiter-Glo, 6 h. inhibition, % at 7.5 µM. actives 1.3% (n = 300,000);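 active means mean replicate score, as percent of positive control median, at least 50; inconclusive means mean below 50 but one replicate at or above 50; inactive means mean and every replicate below 50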;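 further: strain carries kanamycin resistance gene driven by streptokinase promoter and grows in 40 µg/ml kanamycin; loss of luminescence reflects streptokinase promoter inhibition or plain growth inhibition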
Each line names hits and unclear results; the compound was inactive in the other large screens. In the library only some 5.7% were active in any assay of this set; here they are far more common.

CCN(CC)c1nc2c(c(=O)[nH]c(=O)n2C)n1CCOc1ccccc1	none
Cc1ccccc1OC(C)C(=O)Nc1cccnc1 (configuration not stated)	none
CC1CN(CCOCCSc2ccc(Cl)cc2)CC(C)O1 (configuration not stated)	T cruzi inh 62 (no result: Beta apoptosis, CSC inhib)
CCOc1ccc(CN2CCC(C(=O)N3CCN(c4ccccc4F)CC3)CC2)cc1OC	T cruzi inh 69.2
CCNS(=O)(=O)c1ccc(CCC(=O)NCc2ccc3c(c2)OCO3)cc1	none
Clc1ccc(-c2nc3cnccn3c2NC2CCCC2)cc1	none
CC(C)=CCOc1ccc([C@@H]2COc3c(ccc4c3C=CC(C)(C)O4)C2)c(O)c1	CSC inhib 101.7, SKKanGAS inh 99.8
Cn1nc([N+](=O)[O-])nc1Sc1cccc2cccnc12	Beta apoptosis 94, T cruzi inh 65
Oc1ccc(/C=N/Nc2ccccc2)cc1	none
Cc1ccc(NS(=O)(=O)c2ccc(NC(=O)C(C)Sc3ccc(Cl)cc3)cc2)c(C)c1 (configuration not stated)	CSC inhib 76.8
CC(O)C(NC(=O)OCc1ccccc1)C(=O)OCc1ccccc1 (configuration not stated)	none (no result: T cruzi inh, Calb FLC, SKKanGAS inh)
O=C(NCc1ccco1)c1cc(S(=O)(=O)N2CCCC2)ccc1Cl	none
COc1cc(C(=O)N/N=C/c2ccc(OC(=O)c3ccccc3Cl)c(OC)c2)ccc1O	SKKanGAS inh 66
O=S(=O)(Nc1cc(Sc2cccc3cccnc23)c(O)c2ccccc12)c1ccccc1	SKKanGAS inh 91 (no result: Beta apoptosis, Mdm2-MdmX inh, CSC inhib)
O=C(Nc1nc2ccccc2s1)c1cnccn1	none
CCC(C)Sc1ccc(-c2nc3cnccn3c2NC2CCCCC2)cc1 (configuration not stated)	CSC inhib 126, SKKanGAS inh 93
CN(C(=O)COC(=O)c1ccccc1OCc1ccc(Cl)cc1)c1c(N)n(Cc2ccccc2)c(=O)[nH]c1=O	none
NS(=O)(=O)c1ccc(CCNC(=O)COC(=O)/C=C/c2ccc(Cl)cc2)cc1	none
Cc1ccc(C(=O)NCCc2nnc3ccc(NCc4ccc5c(c4)OCO5)nn23)cc1	none (no result: Beta apoptosis)
COc1ccc2c(Cl)c(C(=O)N/N=C/c3ccc4c(c3)OCO4)sc2c1	none
CCCc1cc(C(=O)Cc2ccc(F)cc2)c(O)cc1O	CSC inhib 82
CS(=O)(=O)c1ccc2nc(NC(=O)c3ccc(NS(=O)(=O)c4ccc(F)c(F)c4)cc3)sc2c1	SKKanGAS inh 85
CCOC(=O)C1CCN(C(=O)Cn2cnc3sc(C)c(S(=O)(=O)N4CCOCC4)c3c2=O)CC1	none
CCSc1nc2ccccc2c(=O)n1-c1c(C)n(C)n(-c2ccccc2)c1=O	none
CS(=O)(=O)c1ccc2nc(NC(=O)c3cccc(NS(=O)(=O)c4ccc(F)c(F)c4)c3)sc2c1	none
Cc1ccc(C(=O)N(C)Cc2ccc(N3CCOCC3)cc2)cc1S(=O)(=O)NCc1ccccc1	none (no result: T cruzi inh, Calb FLC, SKKanGAS inh)
CC(=O)N(c1ccc(Cl)cc1)c1cn(C(C)=O)c2ccccc12	none
Cc1ccc2c(CN(C)Cc3ccc(OC(F)F)cc3)cc(=O)oc2c1C	none
CN(C)CCCN(C(=O)COc1ccc(Cl)cc1)c1nc2c(F)cccc2s1	T cruzi inh 80
O=C(Nc1ccccc1)c1ccc(CN2CCc3ccccc3C2)cc1	none
CCOc1ccc(S(=O)(=O)Nc2cc(SCC(=O)O)c(O)c3ccccc23)cc1	none (no result: Beta apoptosis, Mdm2-MdmX inh, CSC inhib)
Cc1ccc(C(=O)O)cc1NC(=O)Nc1ccc2c(c1)OCO2	none
O=C(NC(=S)NNC(=O)c1cnccn1)c1ccc(F)cc1	Beta apoptosis 79, Calb FLC inconclusive
COc1ccc2c(c1)CCc1c(C(=O)N3CC4(C)CC3CC(C)(C)C4)noc1-2 (configuration not stated)	CSC inhib 95
Brc1cccc(OCCN2CCc3ccccc3C2)c1	CSC inhib 84
CC(C)Oc1cccc(C(=O)NC(=S)N2CCN(c3ccc(C(F)(F)F)cc3[N+](=O)[O-])CC2)c1	SKKanGAS inh 97
CCCOc1ccc(CNC(=S)N/N=C/c2ccc([N+](=O)[O-])cc2)cc1	T cruzi inh 61
CC(=O)Nc1ccc(/C(C)=N/Nc2nc(Nc3ccccc3)nc(N3CCOCC3)n2)cc1	T cruzi inh 67 (no result: SKKanGAS inh)
Cc1ccc([N+](=O)[O-])cc1-c1[nH]c(-c2ccc(O)c(O)c2)nc1-c1ccccc1	Calb FLC 112 (no result: Beta apoptosis)
COc1ccc(CN2CCC(n3nccc3NC(=O)C3CCCC3)CC2)cc1	none
CSc1ncc(CN2CCc3c([nH]c4ccccc34)C2C(C)(C)C)cn1 (configuration not stated)	SKKanGAS inh 51 (no result: Beta apoptosis)
Cc1cc(OCC(=O)Nc2ccccn2)c2c(C)cc(=O)oc2c1	none (no result: Beta apoptosis)
O=[N+]([O-])c1ccc(/C=C/c2ccncc2)cc1	T cruzi inh 65.5 (no result: Mdm2-MdmX inh)
Nc1nc2nc(-c3cccs3)cc(C(F)(F)F)n2n1	none
CCc1ccc(S(=O)(=O)Nc2ccc(O)c3ccccc23)cc1	Beta apoptosis inconclusive, CSC inhib 92
O=C(Nc1nnc(-c2ccc3c(c2)CCCC3)o1)c1ccccc1Cl	SKKanGAS inh 90 (no result: Beta apoptosis)
CCOC(=O)c1c(NC(C)=O)sc2c1CCC(C=O)=C2Sc1ccccc1	CSC inhib 89
COC(=O)c1ccccc1Nc1ccccc1	none
CC(=O)NC(=S)NNC(=O)CCc1ccccc1	none
COc1cc(C(=O)O)c2c(c1C)OC(=O)c1c(C)cc(O)c(C=O)c1O2	none
Nc1c(N(CCC2=CCCCC2)C(=O)c2ccc([N+](=O)[O-])o2)c(=O)[nH]c(=O)n1Cc1ccccc1	T cruzi inh 66
CN(C)CCC1CCN(c2cc(C#N)c(C#N)cc2[N+](=O)[O-])CC1	T cruzi inh 79
CCNC(=S)N/N=C/c1ccc(OCCOc2ccccc2C)cc1	none
COc1ccc(C(=O)NNC(=S)NC(=O)c2cccs2)cc1	Calb FLC inconclusive, SKKanGAS inh 89 (no result: CSC inhib)
COc1ccc(C(=O)N/N=C/c2ccccn2)cc1OC	Calb FLC inconclusive
CON/C=C(\C=Nc1ccccc1)c1ncc(C(F)(F)F)cc1Cl	none
Cn1cc([N+](=O)[O-])c(C(=O)Nc2cc(Oc3ccccc3)cc([N+](=O)[O-])c2)n1	CSC inhib 96 (no result: Mdm2-MdmX inh)
